As usually defined, the IC50 is the concentration needed to halve the response being measured.

Among the data in ChEMBL document CHEMBL1157766, “Neolignans and glycosides from the stem bark of Illicium difengpi” (J Nat Prod, 2010) are IC50 and inhibition values, retold here.

The structures appear in SMILES notation. Active and inactive are the calls of the source. No cut-off for these calls is given here.

Assay [1] is described as follows: Antioxidant activity in liver microsomes assessed as inhibition of Fe(2+)-Cys system-induced lipid peroxidation preincubated for 15 mins at 37 degC. It is filed as functional, Microsome. As to conditions: for inhibition: Microsome. In outline: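 Sample with liver microsome suspension and 0.2 µM cysteine in 0.1 M PBS pH 7.4, 37 °C, 15 min. Peroxidation started with 50 µM FeSO4 and stopped with 20% TFA. Supernatant heated with 0.67% thiobarbituric acid in boiling water for 10 min, then A532 read. Inhibitory ratio calculated from absorbances.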
On the technique in general: Microsomes from liver hold many membrane-bound enzymes, among them those of drug oxidation.

The nature of assay [2]: Antiinflammatory activity in rat PMNC assessed as inhibition of platelet activating factor-induced beta-glucuronidase release preincubated for 15 mins at 37 degC. The format is functional. In outline: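 Rat polymorphonuclear leukocytes (2.5 × 10^6 cells/mL) preincubated with sample (diluted from 0.1 M DMSO stock to 10^-3 M) at 37 °C for 15 min. Cytochalasin B added for 5 min, then PAF for 5 min, stopped on ice. Supernatant β-glucuronidase measured with 2.5 mM phenolphthalein glucuronic acid in 0.1 M HOAc, 37 °C, 18 h. NaOH stop, A550; inhibitory ratio versus PAF and control.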

In the case of `C=CCc1cc(OC)c(O[C@@H](CO)[C@H](O)c2cc(OC)c(O)c(OC)c2)c(OC)c1`, the IC50 came to 42.3 µM in assay [1] and 24.4 µM in assay [2].
`COc1cc([C@H](O)[C@@H](CO)Oc2c(OC)cc(CCCO)cc2OC)ccc1OC(CO)CO`: the inhibition result in assay [1] is “inactive”. Besides, in assay [2], the IC50 amounted to 1.62 µM.
With `C[C@@H]1O[C@@H](OC[C@H]2O[C@@H](Oc3cc4c(cc3O)OCO4)[C@H](O)[C@@H](O)[C@@H]2O)C(O)[C@H](O)[C@H]1O` (single isomer, unassigned), the inhibition result in assay [1] is “inactive”. Moreover, the IC50 in assay [2] was above 50 µM.
With `COc1cc(O[C@@H]2O[C@H](CO[C@@H]3O[C@@H](C)[C@H](O)[C@@H](O)C3O)[C@@H](O)[C@H](O)[C@H]2O)cc(O)c1OC` (single isomer, unassigned), in assay [1], the inhibition result is “inactive”. In addition, the IC50 in assay [2] was found to be 7.66 µM.
In the same order, the values of `COc1cc(CCCO)cc2c1O[C@H](C1=C[C@H](O)[C@H](O)CC1)[C@H]2CO` [DIFENGPIOL A] are “inactive” and above 50 µM.
In the case of `COc1cc(CCCO)cc2c1O[C@H]([C@]1(O)CC[C@H](OC)[C@@H](O)C1)[C@H]2CO` [DIFENGPIOL B], in assay [1], the inhibition result is “inactive”. Besides, in assay [2], the IC50 was above 50 µM.
Take `C[C@@H]1C(=O)O[C@H]2[C@H](O)[C@@]34[C@H]5C[C@@H](C(C)(C)C)[C@]36[C@@H](OC(=O)[C@@H]6O)O[C@@]4(C(=O)O5)[C@@]12O` [GINKOLIDE B]: in assay [2], the IC50 came out at 2.35 µM.
Consider `COc1cc(/C=C/CO)cc(OC)c1OC(=O)/C=C/c1ccccc1` [NEODIFENGPIN], for which the inhibition entry in assay [1] is “inactive”. In addition, the IC50 in assay [2] is above 50 µM.
